According to ChEMBL document CHEMBL4033790, “Design and Synthesis of Novel Deuterated Ligands Functionally Selective for the γ-Aminobutyric Acid Type A Receptor (GABAAR) α6 Subtype with Improved Metabolic Stability and Enhanced Bioavailability” (J Med Chem, 2018):

How the values were obtained:
[1] = Drug level in human liver microsomes treated with 8-Chloro-2-(3-methoxy-d3-phenyl)-2,5-dihydro-3H-pyrazolo[4,3-c]quinolin-3-one after 60 mins by LC-MS analysis; assay type: ADME; conditions: 1 h
[2] = Drug level in mouse liver microsomes treated with 8-Chloro-2-(3-methoxy-d3-phenyl)-2,5-dihydro-3H-pyrazolo[4,3-c]quinolin-3-one after 60 mins by LC-MS analysis; assay type: ADME; conditions: 1 h
HEK-293T = experiment: Cytotoxicity against HEK293T cells assessed as reduction in cell viability up to 400 uM after 48 hrs by CellTiter-Glo assay; assay type: cell-based; conditions: human
Method in brief: (§1)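 HEK293T and HepG2 cells grown in high-glucose DMEM with non-essential amino acids, 10 mM HEPES, penicillin/streptomycin and 10% heat-inactivated FBS. Cells were harvested with trypsin and plated; compound was pin-transferred 3 h later. Incubation was 48 h, then CellTiter-Glo luminescence was read. Controls were DMSO (negative) and a cytotoxic aminoketone (positive). Quadruplicates, three independent runs, normalized to controls, nonlinear regression.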

[3] = AUC (0 to 12 hrs) in Wistar rat plasma at 10 mg/kg, ip administered as single dose by HPLC-MS/MS analysis; assay type: ADME, organism-based; set-up: time < 12 hr, dose 10 mg/kg, route intraperitoneal
[4] = biological target: Voltage-gated inwardly rectifying potassium channel KCNH2 (Homo sapiens, UniProt Q12809); experiment: Displacement of [3H]-dofetilide from human ERG expressed in HEK cell membranes at >10 uM after 60 to 90 mins by scintillation counting
[5] = Drug metabolism in human liver microsomes assessed as CYP450 mediated-O-demethylated 2-(6-hydroxy-3-pyridyl)-7-(trideuteriomethoxy)-5H-pyrazolo[4,3-c]quinolin-3-one metabolite formation after 60 mins by LC-MS analysis; assay type: ADME; conditions: 1 h
Method in brief: (§2)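 The 60-min samples from the human or mouse liver microsome incubations (10 µM compound, 0.5 mg/mL protein, NADPH regenerating system, 37 °C, pH 7.4) were run on LC-MS in SIM mode with dual ESI/APCI ionization. The method was calibrated to each component's retention time and mass, and the peak intensities of the parent and O-demethylated metabolites were measured.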

[6] = Tmax in Wistar rat brain at 10 mg/kg, ip administered as single dose by HPLC-MS/MS analysis; assay type: ADME, organism-based
Method in brief: (§3)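 Male Wistar rats (250–350 g) received a single i.p. dose of 10 mg/kg as a 5 mg/ml suspension in 85% water, 14% propylene glycol and 1% Tween 80. Three rats per time point were sacrificed at 5, 20, 60, 180 and 720 min for plasma and brain. Samples were cleaned up by solid-phase extraction and quantified by HPLC-MS/MS.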

[7] = Metabolic stability in mouse liver microsomes assessed as parent compound remaining at 10 uM after 60 mins by LC-MS analysis; assay type: ADME, microsome; conditions: read-out: Stability
Method in brief: (§4)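 The 60 min samples of the microsomal incubation (10 μM compound, human or mouse liver microsomes at 0.5 mg/mL, NADPH regenerating system, 37 °C) were analysed by LC-MS. Detection used SIM mode with dual ESI/APCI ionization, calibrated to the retention times and masses of the parent and its O-demethylated metabolites. Peak intensities were measured.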

Mus musculus = experiment: Neurotoxicity in Swiss Webster mouse assessed as induction of motor impairment at 40 mg/kg administered via oral gavage measured after 10 to 60 mins by rotarod method; assay type: toxicity, organism-based; conditions: in vivo
Method in brief: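 Female mice were given a single oral gavage dose of 40 mg/kg, either in 50% PBS/40% propylene glycol/10% DMSO or, for poorly soluble compounds, in 2% polyethylene glycol plus 2.5% hydroxymethyl cellulose. Rotarod performance was tested 10, 30 and 60 min after dosing, with diazepam 5 mg/kg as positive control.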

[8] = Drug metabolism in human liver microsomes assessed as CYP450 mediated-O-demethylated 7-hydroxy-2-(6-methoxypyridin-3-yl)-2H-pyrazolo[4,3-c]quinolin-3(5H)-one metabolite formation after 60 mins by LC-MS analysis; assay type: ADME; conditions: 1 h; method in brief: as §2
[9] = Drug metabolism in mouse liver microsomes assessed as CYP450 mediated-O-demethylated 7-hydroxy-2-(6-methoxypyridin-3-yl)-2H-pyrazolo[4,3-c]quinolin-3(5H)-one metabolite formation after 60 mins by LC-MS analysis; assay type: ADME; conditions: 1 h; method in brief: as §2
[10] = Cmax in Wistar rat plasma at 10 mg/kg, ip administered as single dose measured at 5 to 720 mins post dose by HPLC-MS/MS analysis; assay type: ADME, organism-based; set-up: dose 10 mg/kg, route intraperitoneal
Method in brief: (§5)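 Male Wistar rats (250-350 g) given a single 10 mg/kg i.p. dose of a 5 mg/ml suspension in 85% distilled water, 14% propylene glycol, 1% Tween 80. Three rats per time point (5, 20, 60, 180, 720 min). Blood and brain were collected after sacrifice. Drug was recovered by solid phase extraction and quantified by HPLC-MS/MS.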

Brain = experiment: AUC (0 to 12 hrs) in Wistar rat brain at 10 mg/kg, ip administered as single dose by HPLC-MS/MS analysis; assay type: ADME, organism-based; set-up: dose 10 mg/kg, time < 12 hr, route intraperitoneal; conditions: in vivo
[11] = Drug metabolism in human liver microsomes assessed as CYP450 mediated-O-demethylated 7-hydroxy-2-(6-hydroxypyridin-3-yl)-2H-pyrazolo[4,3-c]quinolin-3(5H)-one metabolite formation after 60 mins by LC-MS analysis; assay type: ADME; conditions: 1 h; method in brief: as §2
HepG2 = experiment: Cytotoxicity against human HepG2 cells assessed as reduction in cell viability up to 400 uM after 48 hrs by CellTiter-Glo assay; assay type: cell-based; conditions: hepg2, 48 h; method in brief: as §1
[12] = Drug metabolism in mouse liver microsomes assessed as CYP450 mediated-O-demethylated 2-(6-hydroxy-3-pyridyl)-7-(trideuteriomethoxy)-5H-pyrazolo[4,3-c]quinolin-3-one metabolite formation after 60 mins by LC-MS analysis; assay type: ADME; conditions: 1 h; method in brief: as §2
[13] = Cmax in Wistar rat brain at 10 mg/kg, ip administered as single dose measured at 5 to 720 mins post dose by HPLC-MS/MS analysis; assay type: ADME, organism-based; set-up: dose 10 mg/kg, route intraperitoneal; method in brief: as §5
[14] = Drug metabolism in mouse liver microsomes assessed as CYP450 mediated-O-demethylated 7-hydroxy-2-(6-hydroxypyridin-3-yl)-2H-pyrazolo[4,3-c]quinolin-3(5H)-one metabolite formation after 60 mins by LC-MS analysis; assay type: ADME; conditions: 1 h; method in brief: as §2
[15] = Terminal elimination half-life in Wistar rat plasma at 10 mg/kg, ip administered as single dose by HPLC-MS/MS analysis; assay type: ADME, organism-based; conditions: read-out: beta t1/2 (converted); method in brief: as §3
[16] = Tmax in Wistar rat plasma at 10 mg/kg, ip administered as single dose by HPLC-MS/MS analysis; assay type: ADME, organism-based; method in brief: as §3
[17] = Terminal elimination half-life in Wistar rat brain at 10 mg/kg, ip administered as single dose by HPLC-MS/MS analysis; assay type: ADME, organism-based; conditions: read-out: beta t1/2 (converted); method in brief: as §3
[18] = Metabolic stability in human liver microsomes assessed as parent compound remaining at 10 uM after 60 mins by LC-MS analysis; assay type: ADME, microsome; conditions: read-out: Stability; method in brief: as §4
Liver = experiment: Half life in mouse liver microsomes at 10 uM by LC-MS/MS analysis; assay type: ADME, microsome
Method in brief: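 Compound at 10 μM final was preincubated 5 min at 37 °C with NADPH regenerating system in phosphate buffer, pH 7.4. Human or mouse liver microsomes (0.5 mg/mL protein) were added to start the reaction. Samples were taken at 0 (no microsomes) and 10–60 min and measured by LC-MS/MS against an internal standard. Half-life = 0.693/k, with k the slope of ln peak-area ratio versus time. Three experiments, each in duplicate.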

[19] = Drug metabolism in mouse liver microsomes assessed as CYP450 mediated-O-demethylated 7-bromo-2-(4-hydroxyphenyl)-2H-pyrazolo[4,3-c]quinolin-3(5H)-one metabolite formation after 60 mins by LC-MS analysis; assay type: ADME; conditions: 1 h; method in brief: as §2
[20] = Drug metabolism in human liver microsomes assessed as CYP450 mediated-O-demethylated 7-bromo-2-(4-hydroxyphenyl)-2H-pyrazolo[4,3-c]quinolin-3(5H)-one metabolite formation after 60 mins by LC-MS analysis; assay type: ADME; conditions: 1 h; method in brief: as §2
[21] = Drug metabolism in mouse liver microsomes assessed as CYP450 mediated-O-demethylated 8-chloro-2-(3-hydroxyphenyl)-2H-pyrazolo[4,3-c]quinolin-3(5H)-one metabolite formation after 60 mins by LC-MS analysis; assay type: ADME; conditions: 1 h; method in brief: as §2
[22] = Drug metabolism in human liver microsomes assessed as CYP450 mediated-O-demethylated 8-chloro-2-(3-hydroxyphenyl)-2H-pyrazolo[4,3-c]quinolin-3(5H)-one metabolite formation after 60 mins by LC-MS analysis; assay type: ADME; conditions: 1 h; method in brief: as §2

Voltage-gated inwardly rectifying potassium channel KCNH2, sequence (Q12809 whole entry): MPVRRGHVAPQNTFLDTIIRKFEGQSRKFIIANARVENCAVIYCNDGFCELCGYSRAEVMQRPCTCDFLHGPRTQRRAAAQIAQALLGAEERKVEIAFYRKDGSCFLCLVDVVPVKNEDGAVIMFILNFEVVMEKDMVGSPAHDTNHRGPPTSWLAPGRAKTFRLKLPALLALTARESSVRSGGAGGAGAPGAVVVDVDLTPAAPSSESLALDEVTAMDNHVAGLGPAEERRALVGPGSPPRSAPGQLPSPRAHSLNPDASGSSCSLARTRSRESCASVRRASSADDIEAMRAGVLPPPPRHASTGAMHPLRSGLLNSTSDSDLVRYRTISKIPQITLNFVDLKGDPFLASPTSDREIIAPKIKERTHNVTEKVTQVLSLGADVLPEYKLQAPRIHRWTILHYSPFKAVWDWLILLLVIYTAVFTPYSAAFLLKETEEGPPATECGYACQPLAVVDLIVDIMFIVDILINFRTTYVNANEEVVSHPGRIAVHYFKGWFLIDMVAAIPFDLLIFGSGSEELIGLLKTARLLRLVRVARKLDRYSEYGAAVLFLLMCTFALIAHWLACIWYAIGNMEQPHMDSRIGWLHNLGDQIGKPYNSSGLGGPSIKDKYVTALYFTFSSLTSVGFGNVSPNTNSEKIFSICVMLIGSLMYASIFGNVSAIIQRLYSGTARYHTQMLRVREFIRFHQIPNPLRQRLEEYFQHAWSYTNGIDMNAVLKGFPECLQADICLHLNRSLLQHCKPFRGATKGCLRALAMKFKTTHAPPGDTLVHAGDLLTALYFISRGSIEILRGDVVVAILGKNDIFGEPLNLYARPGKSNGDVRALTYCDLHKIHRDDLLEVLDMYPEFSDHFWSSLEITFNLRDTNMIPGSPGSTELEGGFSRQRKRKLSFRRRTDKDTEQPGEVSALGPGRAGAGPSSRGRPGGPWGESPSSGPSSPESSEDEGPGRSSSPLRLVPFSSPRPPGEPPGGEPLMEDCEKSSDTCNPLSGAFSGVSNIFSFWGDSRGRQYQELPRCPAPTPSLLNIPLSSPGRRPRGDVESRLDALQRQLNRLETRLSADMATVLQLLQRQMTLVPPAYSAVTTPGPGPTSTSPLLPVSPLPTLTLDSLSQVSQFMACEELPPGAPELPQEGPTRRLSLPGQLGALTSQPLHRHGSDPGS

| Compound | Activity (HEK-293T) | inhibition (INH) [4] | remaining at 1 h, 10 µM [7] [%] | Activity (Mus musculus) | Activity (HepG2) | remaining at 1 h, 10 µM [18] [%] | t1/2 (Liver) [h] | also measured |
| --- | --- | --- | --- | --- | --- | --- | --- | --- |
| O=c1c2c[nH]c3ccc(Cl)cc3c-2nn1-c1cccc(O)c1 | – | – | – | – | – | – | – | Drug metabolism [1]: Metabolite_Detected; Drug metabolism [2]: Metabolite_Detected |
| [2H]C([2H])([2H])Oc1ccc2c3nn(-c4ccc(OC)nc4)c(=O)c-3c[nH]c2c1 | Non-Toxic | Not Active | 91.4 | Non-Toxic | Non-Toxic | 92.3 | – | AUC(0-t) at 12 h [3]: 6020 ng·h/mL; Drug metabolism [5]: Metabolite_Detected; Tmax [6]: 1.67 h; Drug metabolism [8]: Metabolite_Detected; Drug metabolism [9]: Metabolite_Detected; Cmax [10]: 1250 ng/mL; AUC (Brain): 1502.14 ng·h/g; Drug metabolism [11]: Metabolite_Detected; Drug metabolism [12]: Metabolite_Detected; Cmax [13]: 215 ng/g; Drug metabolism [14]: Metabolite_Detected; half-life [15]: 18 h; Tmax [16]: 1 h; half-life [17]: 9.07 h |
| [2H]C([2H])([2H])Oc1ccc(-n2nc3c4ccc(Br)cc4[nH]cc-3c2=O)cc1 | Non-Toxic | Not Active | 73.8 | Non-Toxic | Non-Toxic | 81.5 | 2.3 | Drug metabolism [19]: Metabolite_Detected; Drug metabolism [20]: Metabolite_Detected |
| [2H]C([2H])([2H])Oc1cccc(-n2nc3c4cc(Cl)ccc4[nH]cc-3c2=O)c1 | Non-Toxic | Not Active | 76.6 | Non-Toxic | Non-Toxic | 93 | 2.8 | Drug metabolism [21]: Metabolite_Detected; Drug metabolism [22]: Metabolite_Detected |
